Publication PMC7195562 (Journal of Advanced Research, 2020)
Read-outs that look alike come from different tables or passages of the source. Ends that are not written are not given here. Peptide text beside a SMILES is read from it.

B1: NS3 domain of HCV genotype-4 (domain or fragment)
chain: APITAYAQQTRGLFSTIVTSLTGRDTNENCGEVQVLSTATQSFLGTAVNGVMWTVYHGAGAKTISGPKGPVNQMYTNVDQDLVGWPAPPGVRSLAPCTCGSADLYLVTRHADVIPVRRRGDTRGALLSPRPISILKGSSGGPLLCPMGHRAGIFRAAVCTRGVAKAVDFVPVESLETTMRSP

Legend:
[1] = biological target: T1, NS3 genotype-4 (Hepatitis C virus genotype 4a, UniProt O39929); experiment: Fluorescence anisotropy, dissociation constant of FITC-NS4A with NS3; type: binding, HCV genotype-4
T1 sequence (O39929 1027-1657 limits assumed): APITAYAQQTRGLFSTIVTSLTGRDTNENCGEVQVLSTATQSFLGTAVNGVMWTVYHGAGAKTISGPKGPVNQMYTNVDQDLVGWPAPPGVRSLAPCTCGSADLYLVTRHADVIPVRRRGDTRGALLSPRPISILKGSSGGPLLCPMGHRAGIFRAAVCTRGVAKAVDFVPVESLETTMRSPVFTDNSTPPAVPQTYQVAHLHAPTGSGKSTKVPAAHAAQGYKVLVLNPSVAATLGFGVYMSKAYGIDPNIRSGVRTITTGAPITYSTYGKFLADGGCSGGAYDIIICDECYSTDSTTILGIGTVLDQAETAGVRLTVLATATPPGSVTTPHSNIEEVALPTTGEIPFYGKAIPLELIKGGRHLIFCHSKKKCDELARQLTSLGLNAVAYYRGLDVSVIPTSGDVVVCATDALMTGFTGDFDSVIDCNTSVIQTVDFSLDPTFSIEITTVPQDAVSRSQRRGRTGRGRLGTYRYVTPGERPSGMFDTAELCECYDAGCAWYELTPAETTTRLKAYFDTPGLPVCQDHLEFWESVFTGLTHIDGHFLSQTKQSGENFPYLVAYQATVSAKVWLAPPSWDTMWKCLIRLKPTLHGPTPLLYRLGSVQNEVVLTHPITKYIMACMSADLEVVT
Method in brief: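 His-tagged HCV-4 NS3 domain (expressed in E. coli Rosetta (DE3) pLysS, Ni-NTA purified) serially diluted in 20 mM HEPES, 10 mM DTT, 200 mM NaCl, pH 7.6, with 0.1 µM FITC-labelled NS4A 21'-34' core peptide. Shaken at room temperature for 15, 45, 90 and 120 min. Fluorescence anisotropy read at 480/520 nm. Kd fitted with a single-binding-site model at 90 min.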

[2] = test system: NS3 domain of HCV genotype-4; experiment: Differential static light scattering; type: binding
[3] = biological target: T2, fluorescein isothiocyanate-labeled NS4A(21'-34') core peptide (hepatitis C virus, also: FITC label, position not given here); experiment: fluorescence polarisation
T2 peptide: KKGSVVIVGRIVLSGKK

[4] = biological target: B1; experiment: differential static light scattering
[5] = biological target: B1; experiment: differential static light scattering
[6] = biological target: B1; experiment: differential static light scattering
[7] = biological target: B1; experiment: differential static light scattering
[8] = biological target: B1; experiment: differential static light scattering
[9] = biological target: B1; experiment: differential static light scattering
[10] = biological target: B1; experiment: differential static light scattering

Work on `CC[C@H](C)[C@H](NC(=O)[C@H](CCCNC(=N)N)NC(=O)CNC(=O)[C@@H](NC(=O)[C@@H](NC(=O)[C@@H](NC(=O)[C@@H](NC(=O)[C@H](CO)NC(=O)CNC(=O)[C@H](CCCCN)NC(=O)[C@@H](N)CCCCN)C(C)C)C(C)C)[C@@H](C)CC)C(C)C)C(=O)N[C@H](C(=O)N[C@@H](CC(C)C)C(=O)N[C@@H](CO)C(=O)NCC(=O)N[C@@H](CCCCN)C(=O)N[C@@H](CCCCN)C(=O)O)C(C)C` [NS4A] (H-KKGSVVIVGRIVLSGKK-OH) yielded a Kd [1] of 169 ± 3.7 nM.

GSxG23VIVGRIVLSG [Pep-15] was tested, and the “Tagg shift higher than that of the native NS4A” value ([2]; 2:1 ratio, room temperature, 2 h) was 1.07 °C and the “binding affinity by DSLS compared with the native peptide” value ([2]; all conditions (Fig. S6)) was “higher binding affinity than the native peptide”.

B1 showed a Kd [3] of 169 ± 3.7 nM.

KKGSVVIVGRIVLSGKK [native NS4A(21'-34') core peptide (KK-GSVVIVGRIVLSG-KK)] showed a ΔTagg [4] of 1.62 °C, a ΔTagg [5] of 2.09 °C and a ΔTagg [6] of 0.998 °C. It also gave a ΔTagg [7] of 1.71 °C, a ΔTagg [8] of 1.97 °C and a ΔTagg [9] of 3.16 °C. The ΔTagg [10] was 2.83 °C.
